Data set [1] in a line: Compound was evaluated for the ratio of apparent inactivation rate constant k2 to apparent binding constant Ki. The settings on record: read-out: k2 / Ki. The gist of the method:
(§1)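 Mercurial papain activated with L-cysteine for 45 min at 25 °C in 50 mM phosphate, 1 mM EDTA, pH 6.2. Papain (0.11 μM) was incubated at 25 °C and pH 6.2, in 20% CH3CN, with excess inhibitor. Aliquots taken about every 10 min were diluted 10-fold into buffer containing 2 mM Cbz-Gly-ONp. Residual activity was read at 340 nm, corrected for spontaneous hydrolysis, and analysed by Kitz–Wilson plot.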

Data set [2] concerns the target T1, Papain (Carica papaya) (UniProt P00784).
T1 sequence (whole entry): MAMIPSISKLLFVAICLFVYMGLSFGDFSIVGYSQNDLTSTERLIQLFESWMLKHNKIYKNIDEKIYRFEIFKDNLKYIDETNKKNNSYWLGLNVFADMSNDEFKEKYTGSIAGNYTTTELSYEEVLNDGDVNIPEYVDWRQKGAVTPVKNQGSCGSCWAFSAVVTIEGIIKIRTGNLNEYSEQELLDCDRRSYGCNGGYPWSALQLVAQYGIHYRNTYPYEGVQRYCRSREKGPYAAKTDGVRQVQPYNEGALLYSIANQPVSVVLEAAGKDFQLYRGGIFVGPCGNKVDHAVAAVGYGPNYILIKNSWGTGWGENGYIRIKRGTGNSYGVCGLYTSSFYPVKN
The data set can be described thus: Compound was evaluated for papain inactivation. [I] is the inhibitor concentration; 2-30. The data set is classed as functional. The gist of the method:
as §1

Data set [3] addresses T1, Papain (Carica papaya). The data set can be described thus: Compound was evaluated for papain inactivation. [I] is the inhibitor concentration; 80-160. In kind it is functional. The procedure, abridged: as §1
Data set [4] addresses T1, Papain (Carica papaya). The data set can be described thus: Compound was evaluated for papain inactivation. [I] is the inhibitor concentration; 60-1000. In kind it is functional. The gist of the method:
as §1

Data set [5] addresses T1, Papain (Carica papaya). The data set can be described thus: Compound was evaluated for papain inactivation. [I] is the inhibitor concentration; 1-8. The data set is classed as functional. The procedure, abridged: as §1
In data set [6] the target is T1, Papain (Carica papaya). The data set can be described thus: Compound was evaluated for papain inactivation. [I] is the inhibitor concentration; 60-500. The data set is classed as functional. The gist of the method: as §1
In data set [7] the target is T1, Papain (Carica papaya). The data set can be described thus: Compound was evaluated for papain inactivation. [I] is the inhibitor concentration; 6-35. In kind it is functional. The gist of the method:
as §1

Data set [8] deals with T1, Papain (Carica papaya). The data set can be described thus: Compound was evaluated for papain inactivation. [I] is the inhibitor concentration; 0.05-1.08. The data set is classed as functional. The gist of the method: as §1
In data set [9] the target is T1, Papain (Carica papaya). The data set can be described thus: Compound was evaluated for papain inactivation. [I] is the inhibitor concentration; 30-450. In kind it is functional. The procedure, abridged: as §1
Data set [10] addresses T1, Papain (Carica papaya). The data set can be described thus: Compound was evaluated for papain inactivation. [I] is the inhibitor concentration; 0.87-10. The data set is classed as functional. The procedure, abridged:
as §1

Data set [11] has as its target T1, Papain (Carica papaya). The data set can be described thus: Compound was evaluated for papain inactivation. [I] is the inhibitor concentration; 0.07-0.58. In kind it is functional. The procedure, abridged: as §1
For data set [12], the target named is T1, Papain (Carica papaya). The data set can be described thus: Compound was evaluated for papain inactivation. [I] is the inhibitor concentration; 1.42-10. The data set is classed as functional. The gist of the method:
as §1

kinact/KI and I data for 11 compounds are collected here from ChEMBL document CHEMBL1125406, “Structure-activity relationships for inhibition of papain by peptide Michael acceptors” (J Med Chem, 1992).

Regarding `CC(=O)NC(Cc1ccccc1)C(=O)NC/C=C/S(C)(=O)=O` (stereo unspecified), in data set [1], the kinact/KI is 18.7 M⁻¹ s⁻¹. For the same compound, the I in [2] stood at 2 µM.
`CC(=O)NC(Cc1ccccc1)C(=O)NC/C=C/c1ccc([N+](=O)[O-])cc1` (stereo unspecified) registered an I in data set [3] of 80 µM.
With `CC(=O)NC(Cc1ccccc1)C(=O)NC/C=C/C(N)=O` (stereo unspecified), in data set [1], the kinact/KI came to 1.1 M⁻¹ s⁻¹. The I in [4] came out at 60 µM.
In the case of `COC(=O)/C=C/CNC(=O)[C@H](Cc1ccccc1)NC(C)=O`, in data set [5], the I worked out at 1 mM. Further, the kinact/KI in [1] was 0.25 M⁻¹ s⁻¹.
Turning to `CC(=O)NC(Cc1ccccc1)C(=O)NC/C=C/C#N` (stereo unspecified), the kinact/KI in data set [1] came to 1.7 M⁻¹ s⁻¹. In addition, the I in data set [6] came out at 60 µM.
For the compound `COC(=O)/C=C/CNC(=O)C(Cc1ccccc1)NC(C)=O` (stereo unspecified), the kinact/KI in data set [1] was 26.1 M⁻¹ s⁻¹. Besides, the I in data set [7] was 6 µM.
Consider `COC(=O)/C=C/CNC(=O)[C@@H](CC(C)C)NC(C)=O`, for which the kinact/KI in data set [1] worked out at 2.46 M⁻¹ s⁻¹. In data set [8], this compound gave an I of 0.056 mM.
Consider `CC(=O)NC(Cc1ccccc1)C(=O)NC/C=C/C(=O)O` (stereo unspecified), for which, in data set [1], the kinact/KI came out at 5 M⁻¹ s⁻¹. The I in [9] was 30 µM.
Consider `COC(=O)/C=C/CNC(=O)CCc1ccccc1`, for which the kinact/KI in data set [1] was 0.23 M⁻¹ s⁻¹. The I in [10] worked out at 0.87 mM.
With `COC(=O)/C=C/CNC(=O)[C@@H](CCSC)NC(C)=O`, the kinact/KI in [1] worked out at 2.06 M⁻¹ s⁻¹. The same compound yielded an I in data set [11] of 0.07 mM.
Regarding `COC(=O)/C=C/CNC(=O)c1ccccc1`, the kinact/KI in data set [1] turned out to be 0.05 M⁻¹ s⁻¹. In [12], this compound registered an I of 1.42 mM.
